Results from article PMC4462192 (Bioorganic & medicinal chemistry letters, 2015).

Assays:
RPMI-8226 cells = experiment: intracellular lambda light chain ELISA; type: cell-based, human; conditions: 48 hours, 5 mM, vs untreated control
Summary of the method: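 RPMI-8226 cells were incubated for 48 hours with test compound at 5 mM, alongside untreated and lovastatin (20 μM) controls. Intracellular lambda light chain was quantified by ELISA and expressed as percent of untreated control, mean + SD, n=3. Significance versus untreated cells was assessed by unpaired two-tailed t-test at p<0.05.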

GGTase II = molecular target: T1, GGTase II (Homo sapiens, UniProt P53611+Q92696); conditions: cited from earlier work
T1 sequence (Q92696 1-567): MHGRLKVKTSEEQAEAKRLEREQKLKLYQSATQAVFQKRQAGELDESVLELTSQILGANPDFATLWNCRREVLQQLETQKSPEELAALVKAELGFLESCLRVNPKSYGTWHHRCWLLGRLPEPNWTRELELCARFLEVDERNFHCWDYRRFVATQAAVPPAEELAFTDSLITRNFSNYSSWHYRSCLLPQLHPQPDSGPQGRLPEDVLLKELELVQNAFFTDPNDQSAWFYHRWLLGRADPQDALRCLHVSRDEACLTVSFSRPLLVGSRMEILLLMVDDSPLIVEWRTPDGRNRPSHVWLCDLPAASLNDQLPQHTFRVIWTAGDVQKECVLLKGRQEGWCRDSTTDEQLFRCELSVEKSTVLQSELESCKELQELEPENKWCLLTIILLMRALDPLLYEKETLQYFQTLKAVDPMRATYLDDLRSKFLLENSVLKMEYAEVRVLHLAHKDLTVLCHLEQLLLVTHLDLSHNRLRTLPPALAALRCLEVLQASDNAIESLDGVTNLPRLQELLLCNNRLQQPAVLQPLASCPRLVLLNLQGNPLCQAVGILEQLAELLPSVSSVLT
T1 sequence (P53611 1-331): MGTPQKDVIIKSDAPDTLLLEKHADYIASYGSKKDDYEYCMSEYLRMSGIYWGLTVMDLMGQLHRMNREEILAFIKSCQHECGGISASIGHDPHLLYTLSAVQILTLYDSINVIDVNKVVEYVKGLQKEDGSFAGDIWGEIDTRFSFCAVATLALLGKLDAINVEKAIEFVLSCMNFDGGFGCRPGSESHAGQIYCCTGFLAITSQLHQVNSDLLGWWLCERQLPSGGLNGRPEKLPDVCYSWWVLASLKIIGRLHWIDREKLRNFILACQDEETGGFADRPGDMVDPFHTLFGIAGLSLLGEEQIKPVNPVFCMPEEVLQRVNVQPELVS

[1] = test system: farnesyl diphosphate synthase (FDPS); conditions: cited from earlier work
[2] = test system: Rab6 geranylgeranylation in RPMI-8226 cells; experiment: immunoblot for membrane-bound Rab6; type: cell-based, human; conditions: 48 hours, 5 mM, detergent (membrane) fraction
Summary of the method: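 RPMI-8226 human myeloma cells were exposed to test compound at 5 mM or left untreated for 48 hours, with lovastatin at 20 μM as a global prenylation-disruption control. Cells were lysed by Triton X-114 partitioning to give the detergent (membrane) fraction, which was immunoblotted for Rab6 with calnexin as the loading control. Blots are representative of two independent studies.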

[3] = test system: geranylgeranyl diphosphate synthase (GGDPS); conditions: cited from earlier work

O=C(O)C(O)(Cc1cccnc1)P(=O)(O)O (stereo not drawn) [compound 1, 2-(3-pyridinyl)-1-hydroxyethylidene-1,1-phosphonocarboxylic acid]
intracellular lambda light chain accumulation (RPMI-8226 cells): induce an accumulation of intracellular light chain | difference in activity between the enantiomers (GGTase II): ~ 4 fold | activity against FDPS [1]: show little activity against FDPS | membrane-bound Rab6 level [2]: induces a decrease in the amount of membrane-bound Rab6

O=C(O)C(Cc1cccnc1)P(=O)(O)O (stereo not drawn) [compound 2, 2-(3-pyridinyl)-1-ethylidene-1,1-phosphonocarboxylic acid]
intracellular lambda light chain accumulation (RPMI-8226 cells): do not significantly alter light chain trafficking | GGTase II potency relative to PEHPC (GGTase II): potency similar to PEHPC | activity against FDPS [1]: show little activity against FDPS | membrane-bound Rab6 level [2]: diminished the level of membrane-bound Rab6 to a lesser extent

O=C(O)C(O)(Cc1ccc[n+]([O-])c1)P(=O)(O)O (stereo not drawn) [compound 6]
intracellular lambda light chain accumulation (RPMI-8226 cells): induce an accumulation of intracellular light chain | membrane-bound Rab6 level [2]: diminished the level of membrane-bound Rab6 to a lesser extent

O=C(O)C(Cc1ccc[n+]([O-])c1)P(=O)(O)O (stereo not drawn) [compound 7]
intracellular lambda light chain accumulation (RPMI-8226 cells): do not significantly alter light chain trafficking | membrane-bound Rab6 level [2]: did not decrease membrane-bound Rab6 levels

O=C(O)C(O)(Cc1cnc2ccccn12)P(=O)(O)O (single isomer, unassigned; enantiomer 4) [(+)-enantiomer 4]
activity of (+)-enantiomer relative to (−)-enantiomer (GGTase II): ~ 60 fold | inhibition of other enzyme involved in isoprenoid biosynthesis, probably GGDPS [3]: weak inhibition
